Laboratory results as given in paper PMC7614232 (Organic & biomolecular chemistry, 2022).
Like-named read-outs stand apart in the source and are kept apart here.

Experiments:
Type in all cases: biochemical
[1] = target: T1, AMAN-2 (Golgi α-mannosidase) (Caenorhabditis elegans, UniProt Q2PJ74); test: α-mannosidase inhibition assay with pNP-Man, AMAN-2; conditions: for SI^b = IC50(JBMan)/IC50(AMAN-2): selectivity index
T1 sequence (Q2PJ74 27-1145): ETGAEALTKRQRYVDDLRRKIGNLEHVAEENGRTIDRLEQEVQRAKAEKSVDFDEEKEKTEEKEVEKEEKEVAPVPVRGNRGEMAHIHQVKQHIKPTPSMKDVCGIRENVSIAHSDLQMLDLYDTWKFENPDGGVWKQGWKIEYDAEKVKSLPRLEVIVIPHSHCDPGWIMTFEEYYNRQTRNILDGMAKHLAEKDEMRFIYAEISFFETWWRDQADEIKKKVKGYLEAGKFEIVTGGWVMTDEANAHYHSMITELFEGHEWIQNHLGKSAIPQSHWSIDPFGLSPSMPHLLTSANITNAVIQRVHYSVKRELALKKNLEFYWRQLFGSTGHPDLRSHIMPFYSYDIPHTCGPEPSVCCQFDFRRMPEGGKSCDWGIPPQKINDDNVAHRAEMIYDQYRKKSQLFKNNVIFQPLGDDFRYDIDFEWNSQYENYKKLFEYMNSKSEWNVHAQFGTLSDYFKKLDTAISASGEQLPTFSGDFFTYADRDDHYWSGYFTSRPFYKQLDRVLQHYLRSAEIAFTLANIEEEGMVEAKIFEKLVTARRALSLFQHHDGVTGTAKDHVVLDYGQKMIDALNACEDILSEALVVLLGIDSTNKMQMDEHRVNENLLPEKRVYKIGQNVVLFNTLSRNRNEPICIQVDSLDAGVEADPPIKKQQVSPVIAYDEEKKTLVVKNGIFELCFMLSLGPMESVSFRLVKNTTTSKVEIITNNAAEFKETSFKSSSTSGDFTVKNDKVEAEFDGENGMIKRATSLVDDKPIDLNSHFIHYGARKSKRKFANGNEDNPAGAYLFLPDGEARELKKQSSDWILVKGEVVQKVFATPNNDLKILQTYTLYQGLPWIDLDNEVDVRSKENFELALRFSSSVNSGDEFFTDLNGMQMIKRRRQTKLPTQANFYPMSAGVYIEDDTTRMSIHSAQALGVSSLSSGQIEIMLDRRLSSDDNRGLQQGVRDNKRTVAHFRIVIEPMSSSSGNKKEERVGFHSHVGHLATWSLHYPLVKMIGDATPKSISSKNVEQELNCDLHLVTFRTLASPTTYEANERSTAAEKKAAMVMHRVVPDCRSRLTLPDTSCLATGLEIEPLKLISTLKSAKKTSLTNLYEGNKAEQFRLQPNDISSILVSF

[2] = target: T2, JBMan (Jack bean α-mannosidase) (Canavalia ensiformis, UniProt C0HJB3); test: α-mannosidase inhibition assay with pNP-Man, JBMan
T2 sequence (C0HJB3 1-981): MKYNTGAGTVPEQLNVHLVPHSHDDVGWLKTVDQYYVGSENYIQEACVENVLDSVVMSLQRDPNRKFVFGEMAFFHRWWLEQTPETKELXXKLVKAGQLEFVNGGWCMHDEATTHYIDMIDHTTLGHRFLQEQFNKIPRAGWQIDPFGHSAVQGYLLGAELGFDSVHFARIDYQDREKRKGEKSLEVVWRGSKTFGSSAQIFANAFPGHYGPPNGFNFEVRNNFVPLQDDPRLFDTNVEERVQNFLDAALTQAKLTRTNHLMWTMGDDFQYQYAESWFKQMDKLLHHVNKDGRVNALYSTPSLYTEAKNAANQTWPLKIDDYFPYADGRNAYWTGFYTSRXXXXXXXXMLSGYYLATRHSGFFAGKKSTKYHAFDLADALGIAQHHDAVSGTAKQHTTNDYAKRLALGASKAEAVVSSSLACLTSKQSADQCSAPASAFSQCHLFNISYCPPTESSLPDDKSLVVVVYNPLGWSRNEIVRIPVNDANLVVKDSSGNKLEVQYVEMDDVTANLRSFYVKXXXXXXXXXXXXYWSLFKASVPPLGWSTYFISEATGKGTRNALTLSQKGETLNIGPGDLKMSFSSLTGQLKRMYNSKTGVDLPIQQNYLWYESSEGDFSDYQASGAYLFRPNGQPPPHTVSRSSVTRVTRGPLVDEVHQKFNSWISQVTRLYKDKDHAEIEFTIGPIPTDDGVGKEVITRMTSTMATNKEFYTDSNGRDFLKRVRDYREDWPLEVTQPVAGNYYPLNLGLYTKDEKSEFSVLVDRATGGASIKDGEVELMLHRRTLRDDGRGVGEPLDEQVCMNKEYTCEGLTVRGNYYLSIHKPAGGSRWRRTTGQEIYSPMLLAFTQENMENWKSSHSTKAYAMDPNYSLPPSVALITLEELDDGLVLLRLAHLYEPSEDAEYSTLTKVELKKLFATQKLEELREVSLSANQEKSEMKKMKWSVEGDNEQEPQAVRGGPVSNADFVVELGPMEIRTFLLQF
Summary of the method: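 Commercial jack bean α-mannosidase (0.05 μg protein) in 50 mM acetate buffer, pH 5.0. Compound taken from a 50 mM DMSO solution, diluted in water, and preincubated with enzyme 5 min at rt. pNP-Man was added and the reaction ran 1-2 h at 37 °C. Stopped with 0.5 M sodium carbonate; p-nitrophenol read at 405 nm. […] Three independent experiments in duplicate.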

[3] = test system: Golgi-type mannosidases (GMIIb and AMAN-2); test: inhibition of and selectivity toward Golgi-type mannosidases, stated jointly; conditions: IC50(LManII)/IC50(GMIIb) or IC50(JBMan)/IC50(AMAN-2)
[4] = read-out: IC50 AMAN-2, 2 mM pNP-Man, pH 6.0
[5] = read-out: Ki AMAN-2, Dixon plots, pNP-Man 0.5-4 mM, pH 6.0
[6] = read-out: IC50 JBMan, 2 mM pNP-Man, pH 5.0
[7] = read-out: Ki JBMan, Dixon plots, pNP-Man 0.5-4 mM, pH 5.0

SI^b = IC50(JBMan)/IC50(AMAN-2) [1]	IC50 [1, 4] [µM]	IC50 [2, 6] [µM]	SMILES	IC50 [1] [µM]	IC50 [2] [µM]	also measured
9	12.5 ± 0.1	115 ± 6.7	Cl.N=C(N)NCc1ccc(CN2C[C@@H](O)[C@@H](O)[C@H]2CO)cc1 [Compound 9, 1,4-Dideoxy-N-4-guanidinomethylbenzyl-1,4-imino-d-lyxitol hydrochloride]			Ki [1, 5]: 10.3 µM; Ki [2, 7]: 52.4 µM
269	3.5 ± 0.1	940 ± 24	OCC1C(O)C(O)CN1Cc1ccc(I)cc1 (stereo not drawn) [Compound 16, 1,4-Dideoxy-1,4-imino-N-4-iodobenzyl-d-lyxitol]			
812	2.4 ± 0.1	1950 ± 250	OC[C@@H]1[C@H](O)[C@H](O)CN1Cc1ccc2ccccc2c1 [Compound 17, 1,4-Dideoxy-1,4-imino-N-(naphthalen-2-ylmethyl)-d-lyxitol]			IC50 ([1]; read-out: IC50 AMAN-2, 2 mM pNP-Man, pH 6.0, listed as N-2-naphtylmethyl): 7.6 µM; selectivity index (SI) toward Golgi-type enzymes [3]: > 100
86	0.21 ± 0.1	18 ± 1.7	OCC1C(O)C(O)CN1CCc1cccc2ccccc12 (stereo not drawn) [Compound 18, 1,4-Dideoxy-1,4-imino-N-(2-(naphthalen-1-yl)ethyl)-d-lyxitol]			Ki [1, 5]: 0.15 µM; Ki [2, 7]: 6.5 µM
3			Cl.N=C(N)NCCCCCCCCCCN1C[C@@H](O)[C@@H](O)[C@H]1CO [Compound 25, 1,4-Dideoxy-N-(10-guanidinodecyl)-1,4-imino-d-lyxitol hydrochloride]	2.7 ± 0.1	8.3 ± 1.2	
3			Cl.N=C(N)CCCCCCCCCN1C[C@@H](O)[C@@H](O)[C@H]1CO [Compound 26, N-(9-amidinononyl)-1,4-dideoxy-1,4-imino-d-lyxitol hydrochloride]	1.4 ± 0.1	4.7 ± 1.2	Ki [1]: 0.78 µM; Ki [2]: 1.4 µM

SMILES	SI^b = IC50(JBMan)/IC50(AMAN-2) [1]	IC50 [1, 4] [µM]	IC50 [2, 6] [µM]	IC50 [1] [µM]	IC50 [2] [µM]	also measured
OC[C@@H]1[C@H](O)[C@H](O)CN1Cc1ccccc1 [Compound 4, N-Benzyl-1,4-dideoxy-1,4-imino-d-lyxitol]	124			8.7 ± 0.1	1080 ± 185	
OC[C@@H]1[C@H](O)[C@H](O)CN1CC1CCCCC1 [Compound 19, N-Cyclohexylmethyl-1,4-dideoxy-1,4-imino-d-lyxitol]	75			17.3 ± 0.1	1290 ± 113	
OC[C@@H]1[C@H](O)[C@H](O)CN1CC1CCOCC1 [Compound 20]	30	84.3 ± 0.1	2550 ± 63			
CCCCCCCCCCCCN1C[C@@H](O)[C@@H](O)[C@H]1CO [Compound 21, 1,4-Dideoxy-N-dodecyl-1,4-imino-d-lyxitol]	9			2.3 ± 0.1	20.3 ± 4.4	
